ChEMBL document CHEMBL1136914, “Synthesis and structure-activity relationships of bengazole A analogs” (2009)
Converted amounts (≈) assume the structure as drawn. The source made the active and inactive calls. The rule behind the calls is not given here.

Key:
[1] = test system: Candida albicans; experiment: Antifungal activity against Candida albicans isolate 96-489 up to 300 ug/disk by paper disk diffusion assay; format: functional, organism-based
How it was run: (§1)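 Disk diffusion on agar; test material applied as μg per paper disk (doses up to 300 μg/disk); activity read as zone of growth inhibition in mm.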

[2] = test system: Nakaseomyces glabratus; experiment: Antifungal activity against Candida glabrata up to 300 ug/disk by paper disk diffusion assay; format: functional, organism-based; how it was run: as §1
[3] = test system: Pichia kudriavzevii; experiment: Antifungal activity against Candida krusei up to 300 ug/disk by paper disk diffusion assay; format: functional, organism-based; how it was run: as §1
[4] = test system: Candida albicans; experiment: Antifungal activity against Candida albicans ATCC 14503 up to 300 ug/disk by paper disk diffusion assay; format: functional, organism-based; how it was run: as §1
[5] = test system: Candida albicans; experiment: Antifungal activity against Candida albicans ATCC 14503 at 300 ug/disk by disk diffusion assay; format: functional; details: read-out: IZ; how it was run: as §1
[6] = test system: Nakaseomyces glabratus; experiment: Antifungal activity against fluconazole-resistant Candida glabrata at 300 ug/disk by disk diffusion assay; format: functional; details: read-out: IZ
How it was run: (§2)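 Agar disk diffusion against a panel of five Candida species, including fluconazole-resistant strains. Compound was applied per disk at doses up to 300 μg/disk. Activity was read as the diameter of the zone of growth inhibition, in mm.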

[7] = test system: Pichia kudriavzevii; experiment: Antifungal activity against Candida krusei at 300 ug/disk by disk diffusion assay; format: functional; details: read-out: IZ; how it was run: as §1
[8] = test system: Candida albicans; experiment: Antifungal activity against Candida albicans isolate 96-489 at 300 ug/disk by disk diffusion assay; format: functional; details: read-out: IZ; how it was run: as §2
[9] = test system: Candida albicans; experiment: Antifungal activity against fluconazole-resistant Candida albicans CDFR1 […]; format: functional
[10] = test system: Candida albicans; experiment: Antifungal activity against fluconazole-resistant Candida albicans CDFR1 at 300 ug/disk by disk diffusion assay; format: functional; details: read-out: IZ; how it was run: as §2
[11] = test system: Candida albicans; experiment: Antifungal activity against Candida albicans isolate 96-489 after 24 hrs by microbroth dilution method; format: functional; details: isolate 96-489, 24 h
How it was run: (§3)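 Microbroth dilution MIC in RPMI medium, incubated at 37 °C for 24 h; MIC reported in μg/mL.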

[12] = test system: Pichia kudriavzevii; experiment: Antifungal activity against Candida krusei after 48 hrs by microbroth dilution method; format: functional
How it was run: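 Microbroth dilution MIC in RPMI medium at 37 °C, with incubation extended to 48 h; MIC given in μg/mL.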

[13] = test system: Candida albicans; experiment: Antifungal activity against Candida albicans ATCC 14503 after 24 hrs by microbroth dilution method; format: functional; details: ATCC 14503, 24 h; how it was run: as §3
[14] = test system: Escherichia coli; experiment: Antibacterial activity against Escherichia coli; format: functional, organism-based
[15] = test system: Candida albicans; experiment: Antifungal activity against Candida albicans ATCC 14503; format: functional
[16] = test system: Pichia kudriavzevii; experiment: Antifungal activity against Candida krusei at 10 ug/disk by disk diffusion assay; format: functional; details: read-out: IZ; how it was run: as §1
[17] = test system: Staphylococcus aureus; experiment: Antibacterial activity against Staphylococcus aureus; format: functional, organism-based
[18] = test system: Candida albicans; experiment: Antifungal activity against Candida albicans isolate 96-489 at 10 ug/disk by disk diffusion assay; format: functional; details: read-out: IZ; how it was run: as §1
[19] = test system: Pseudomonas aeruginosa; experiment: Antibacterial activity against Pseudomonas aeruginosa; format: functional, organism-based
[20] = test system: Nakaseomyces glabratus; experiment: Antifungal activity against fluconazole-resistant Candida glabrata at 10 ug/disk by disk diffusion assay; format: functional; details: read-out: IZ; how it was run: as §2
[21] = test system: Candida albicans; experiment: Antifungal activity against Candida albicans ATCC 14503 at 10 ug/disk by disk diffusion assay; format: functional; details: read-out: IZ; how it was run: as §2
[22] = test system: Candida albicans; experiment: Antifungal activity against fluconazole-resistant Candida albicans CDFR1 at 10 ug/disk by disk diffusion assay; format: functional; details: read-out: IZ; how it was run: as §2
[23] = test system: Pichia kudriavzevii; experiment: Antifungal activity against Candida krusei at 5 ug/disk by disk diffusion assay; format: functional; details: read-out: IZ; how it was run: as §1
[24] = test system: Candida albicans; experiment: Antifungal activity against Candida albicans isolate 96-489 at 5 ug/disk by disk diffusion assay; format: functional; details: read-out: IZ; how it was run: as §1
[25] = test system: Nakaseomyces glabratus; experiment: Antifungal activity against fluconazole-resistant Candida glabrata at 5 ug/disk by disk diffusion assay; format: functional; details: read-out: IZ; how it was run: as §2
[26] = test system: Candida albicans; experiment: Antifungal activity against Candida albicans ATCC 14503 at 5 ug/disk by disk diffusion assay; format: functional; details: read-out: IZ; how it was run: as §1
[27] = test system: Candida albicans; experiment: Antifungal activity against fluconazole-resistant Candida albicans CDFR1 at 5 ug/disk by disk diffusion assay; format: functional; details: read-out: IZ; how it was run: as §2

| SMILES | Activity [1] | Activity [2] | Activity [3] | Activity [4] | zone of inhibition at 300 µg/disc [5] [mm] | zone of inhibition at 300 µg/disc [6] [mm] | zone of inhibition at 300 µg/disc [7] [mm] | zone of inhibition at 300 µg/disc [8] [mm] | MIC [9] [µg/mL] | other results |
| --- | --- | --- | --- | --- | --- | --- | --- | --- | --- | --- |
| CCCCCCCCCCCCCC(=O)OC(c1ccccc1)c1nc(C(CCC)O[Si](C)(C)C(C)(C)C)co1 (stereo not given) | inactive | inactive | inactive | inactive |  |  |  |  |  |  |
| CCCC(O[Si](C)(C)C(C)(C)C)c1coc(C(O)c2ccccc2)n1 (stereo not given) | inactive | inactive | inactive | inactive |  |  |  |  |  |  |
| C[C@@H](O[Si](C)(C)C(C)(C)C)[C@@H]1OC(C)(C)O[C@@H]1C[C@@H](O)c1cocn1 |  |  |  |  | 8 | 0 | 0 | 0 | > 32 | zone of inhibition at 300 µg/disc [10]: 0 mm |
| CCCC(O[Si](C)(C)C(C)(C)C)c1coc(C(O)c2ccco2)n1 (stereo not given) | inactive | inactive | inactive | inactive |  |  |  |  |  |  |
| CCCCCCCCCCCCCC(=O)OC(c1ccc2ccccc2c1)c1cnc(SC)o1 (stereo not given) |  |  |  |  |  |  |  |  |  | MIC [11]: > 64 µg/mL; MIC [12]: > 64 µg/mL; MIC [13]: > 64 µg/mL |
| CCCCCCCCCCCCCC(=O)OC(c1cnco1)C(C)(C)C (stereo not given) |  |  |  |  | 0 | 0 | 0 | 0 | > 32 | zone of inhibition at 300 µg/disc [10]: 0 mm |
| CSc1ncc(C(O)c2ccccc2)o1 (stereo not given) |  |  |  |  | 10 |  | 9 |  |  |  |
| CCCC(O[Si](C)(C)C(C)(C)C)c1coc(C(O)c2cnco2)n1 (stereo not given) | inactive | inactive | inactive | inactive |  |  |  |  |  |  |
| OC(c1ccccc1)c1cnco1 (stereo not given) |  |  |  |  | 10 |  | 9 |  |  |  |
| CCCCCCCCCCCCCC(=O)O[C@@H](c1cnco1)c1nc([C@@H](O)C[C@@H](O)[C@@H](O)[C@@H](C)O)co1 [BENGAZOLE A] |  |  |  |  |  |  |  |  | > 32 | Activity [14]: inactive; MIC [15]: 1 µg/mL (≈ 1.91 µM); zone of inhibition at 10 µg/disc [16]: 35 mm; Activity [17]: inactive; MIC [11]: 1 µg/mL (≈ 1.91 µM); zone of inhibition at 10 µg/disc [18]: 15 mm; Activity [19]: inactive; zone of inhibition at 10 µg/disc [20]: 15 mm; zone of inhibition at 10 µg/disc [21]: 50 mm; zone of inhibition at 10 µg/disc [22]: 50 mm; MIC [13]: 1 µg/mL (≈ 1.91 µM) |
| CCCCCCCCCCCCCC(=O)OC(c1ccccc1)c1nc(C(O)CCC)co1 (stereo not given) | inactive | inactive | inactive | inactive |  |  |  |  |  |  |
| CC(C)(C)C(O)c1cocn1 (stereo not given) |  |  |  |  | 0 | 0 | 0 | 0 | > 32 | zone of inhibition at 300 µg/disc [10]: 0 mm |
| CCCCCCCCCCCCCC(=O)OC(c1ccc2ccccc2c1)c1cnco1 (stereo not given) |  |  |  |  |  |  |  |  |  | MIC [11]: > 64 µg/mL; MIC [12]: > 64 µg/mL; MIC [13]: > 64 µg/mL |
| CCCCCCCCCCCCCC(=O)OC(c1ccco1)c1nc(C(O)CCC)co1 (stereo not given) | inactive | inactive | inactive | inactive |  |  |  |  |  |  |
| CCCCCCCCCCCCCC(=O)OC(c1cnc(SC)o1)C(C)(C)C (stereo not given) |  |  |  |  | 0 | 0 | 0 | 0 | > 32 | zone of inhibition at 300 µg/disc [10]: 0 mm |
| OC(c1ccc2ccccc2c1)c1cnco1 (stereo not given) |  |  |  |  | 10 |  | 7.5 |  |  | MIC [11]: 32 µg/mL (≈ 142 µM); MIC [12]: > 64 µg/mL; MIC [13]: > 64 µg/mL |
| CSc1ncc(C(O)c2ccc(Br)cc2)o1 (stereo not given) |  |  |  |  | 13 |  | 9 | 12 |  | MIC [11]: 8 µg/mL (≈ 26.7 µM); MIC [12]: 4 µg/mL (≈ 13.3 µM); MIC [13]: 4 µg/mL (≈ 13.3 µM) |
| COc1ccc(C(O)c2cnc(SC)o2)cc1 (stereo not given) |  |  |  |  | 8 |  | 0 | 0 |  |  |
| CCCCCCCCCCCCCC(=O)OC(c1ccccc1)c1cnc(SC)o1 (stereo not given) |  |  |  |  | 0 | 0 | 0 | 0 | > 32 | zone of inhibition at 300 µg/disc [10]: 0 mm |
| CCCCCCCCCCCCCC(=O)OC(c1ccccc1)c1cnco1 (stereo not given) |  |  |  |  | 0 | 0 | 0 | 0 | > 32 | zone of inhibition at 300 µg/disc [10]: 0 mm |
| C[C@@H]1[C@H](O)[C@@H](C)/C=C/C=C/C=C/C=C/C=C/C=C/C=C/[C@H](O[C@@H]2O[C@H](C)[C@@H](O)[C@H](N)[C@@H]2O)C[C@@H]2O[C@](O)(C[C@@H](O)C[C@@H](O)[C@H](O)CC[C@@H](O)C[C@@H](O)CC(=O)O[C@H]1C)C[C@H](O)[C@H]2C(=O)O [AMPHOTERICIN B] |  |  |  |  |  |  |  |  | > 32 | zone of inhibition at 5 µg/disc [23]: 15 mm; zone of inhibition at 5 µg/disc [24]: 12 mm; MIC [11]: 0.5 µg/mL (≈ 0.541 µM); zone of inhibition at 5 µg/disc [25]: 19 mm; zone of inhibition at 5 µg/disc [26]: 22 mm; zone of inhibition at 5 µg/disc [27]: 23 mm; MIC [12]: 0.25 µg/mL (≈ 0.271 µM); MIC [13]: 0.5 µg/mL (≈ 0.541 µM) |
| CCCCCCCCCCCCCC(=O)OC(c1ccco1)c1nc(C(CCC)O[Si](C)(C)C(C)(C)C)co1 (stereo not given) | inactive | inactive | inactive | inactive |  |  |  |  |  |  |
| C[C@@H](O[Si](C)(C)C(C)(C)C)[C@@H]1OC(C)(C)O[C@@H]1C[C@H](O)c1cocn1 |  |  |  |  | 10 | 0 | 9 | 0 | > 32 | zone of inhibition at 300 µg/disc [10]: 0 mm |
| CCCCCCCCCCCCCC(=O)OC(c1ccc(Br)cc1)c1cnc(SC)o1 (stereo not given) |  |  |  |  | 0 | 0 | 0 | 0 | > 32 | MIC [11]: > 64 µg/mL; MIC [12]: > 64 µg/mL; zone of inhibition at 300 µg/disc [10]: 0 mm; MIC [13]: > 64 µg/mL |
| O=Cc1cocn1 |  |  |  |  |  | 10 |  |  | > 32 |  |
| CCCCCCCCCCCCCC(=O)OC(c1cnco1)c1nc(C(CCC)O[Si](C)(C)C(C)(C)C)co1 (stereo not given) | inactive | inactive | inactive | inactive |  |  |  |  |  |  |
| CSc1ncc(C(O)C(C)(C)C)o1 (stereo not given) |  |  |  |  |  |  | 0 |  |  |  |
| CCCCCCCCCCCCCC(=O)OC(c1cnco1)c1nc(C(O)CCC)co1 (stereo not given) | inactive | inactive | inactive | inactive |  |  |  |  |  |  |
